Hits are enriched below; roughly 3.1% of the tested compounds scored in any of these assays.
CHO parental Ca = counter-screen: ATP calcium response change in parental CHO cells | parental CHO-K1, ATP-induced calcium, Fluo-8 fluorescence | inhibition, % at 5.6 µM | hit rate 0.63% among 330,000 | AID 463079;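 active = inhibition above that plate's mean sample inhibition plus 3 SD, cut at about 26% in these data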
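Material – parental CHO cells · Reagent – ATP stimulus · Compound – single nominal dose of 5.6 µM per compound · Detection – Fluo-8 fluorescence · Read-out basis – percent inhibition of calcium signal · Controls – ATP-challenged DMSO wells low, unchallenged DMSO wells high · Repeats – no replicates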
OX1R antag-1 = antagonists of human orexin 1 receptor (OX1R); O43613; OX1R-expressing cells, FRET antagonist read-out; inhibition, % at 6.6 µM; hit rate 1.8% among 330,000; AID 485270; in the data active = inhibition mostly above about 38%, no sharp cut-off; inactive = mostly below about 40%
Target sequence (O43613 whole entry, looked up): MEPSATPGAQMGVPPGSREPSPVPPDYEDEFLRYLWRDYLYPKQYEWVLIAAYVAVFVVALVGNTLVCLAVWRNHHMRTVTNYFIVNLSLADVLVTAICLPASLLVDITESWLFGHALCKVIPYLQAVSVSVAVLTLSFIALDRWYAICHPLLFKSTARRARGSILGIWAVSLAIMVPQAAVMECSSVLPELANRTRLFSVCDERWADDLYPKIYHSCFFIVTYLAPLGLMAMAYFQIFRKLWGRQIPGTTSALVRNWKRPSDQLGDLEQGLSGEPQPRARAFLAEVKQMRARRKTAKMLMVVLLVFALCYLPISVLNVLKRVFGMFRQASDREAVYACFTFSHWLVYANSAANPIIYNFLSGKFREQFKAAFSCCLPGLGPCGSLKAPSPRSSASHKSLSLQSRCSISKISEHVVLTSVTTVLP
GPR7 antag = blocks human GPR7 receptor signaling; AID 1861; GPR7-expressing cells, fluorescence antagonist assay; inhibition, % at 4.4 µM; P48145; hit rate 1.1% among 290,000; in the data active = inhibition above about 16%, passing the limit was not always enough;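 also: cells stimulated with the agonist NPW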
Target sequence (P48145 whole entry, looked up): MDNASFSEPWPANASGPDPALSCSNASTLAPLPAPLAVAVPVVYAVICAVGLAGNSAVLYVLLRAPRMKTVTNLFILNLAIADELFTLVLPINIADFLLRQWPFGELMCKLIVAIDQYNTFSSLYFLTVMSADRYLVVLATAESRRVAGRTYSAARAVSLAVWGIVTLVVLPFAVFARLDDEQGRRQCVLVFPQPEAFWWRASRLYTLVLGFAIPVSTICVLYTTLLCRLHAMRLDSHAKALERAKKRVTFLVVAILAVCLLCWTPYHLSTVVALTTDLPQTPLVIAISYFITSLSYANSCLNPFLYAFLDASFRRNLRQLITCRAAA
OX1R antag-2 = blocks the human orexin 1 receptor; O43613; CHO/OX1R cells, Fluo-8 calcium fluorescence, orexin A; inhibition, % at 5 µM; hit rate 0.43% among 330,000; AID 434989;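 active = inhibition above its plate's threshold, mean inhibition of all tested compounds on the plate plus 3 SD, cut at about 37% in these data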
GalR3 antag = blocks the human galanin receptor 3; HEK293 GalR3-CNG cAMP membrane potential fluorescence; galR3 body fused to GalR1 C-terminus; inhibition, % at 3 µM; hit rate 0.44% among 360,000; O60755;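 active = inhibition above the screen-wide average plus 3 SD, cut at about 13% in these data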;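 also: forskolin and galanin both at EC90 stimulate the cells; cAMP rise reported by CNG channel membrane potential dye signal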
Of the large screens only hits and unclear results are named; the others gave an inactive call.

O=C(OCC(=O)N1CCN(C(=O)c2ccco2)CC1)c1ccccc1OCc1ccc(Cl)cc1	GPR7 antag 28
CN(C1=C(NC(=O)c2ccccc2)C(=O)c2ccccc2C1=O)C1CCS(=O)(=O)C1 (stereo not drawn)	OX1R antag-1 85
COc1ccc(NC(=O)c2cc(-c3cc(Cl)ccc3O)n[nH]2)c(OC)c1	OX1R antag-1 42
CC(C)c1ccc(Nc2nnc(SCC(=O)NCC3CCCO3)s2)cc1 (stereo not drawn)	none (no result: GPR7 antag)
Cc1ccc(S(=O)(=O)N2CCC(=O)N(CCOCc3ccc(C(F)(F)F)cc3)CC2)cc1	CHO parental Ca 49
O=C(CNS(=O)(=O)c1ccccc1Br)OCC(=O)N1CCc2ccccc21	none
Cc1cc2c(cc1C)NC(CC(=O)NCc1ccccc1)C(=O)N2 (stereo not drawn)	OX1R antag-1 35
O=C1CC(c2cc(-c3ccccc3)no2)C1	none
Cc1ccc(NC(=O)c2cc(-c3cccc(O)c3)on2)cc1C	OX1R antag-1 38 (no result: GalR3 antag)
Cc1cc(/C=C2\C(=N)N3N=C(S(C)(=O)=O)SC3=NC2=O)c(C)n1Cc1ccccc1	OX1R antag-1 58
CCOC(=O)C1=C(CC)Nc2ccccc2N=C1NC(=O)c1cc(C)on1	none (no result: GPR7 antag)
Nc1nonc1N/N=C/c1c(O)ccc2ccccc12	OX1R antag-2 50
O=C(c1ccc(S(=O)(=O)c2cccc(Cl)c2)c([N+](=O)[O-])c1)N1CCN(c2ccccn2)CC1	CHO parental Ca 33
Cc1ccc(NC(=O)CN(C)S(=O)(=O)c2cccc3cccnc23)cc1C	OX1R antag-1 39 (no result: GalR3 antag)
CCCOC(=O)/C(=C\c1ccc([N+](=O)[O-])o1)NC(=O)c1ccccc1	none
O=C(CCS(=O)(=O)Cc1ccccc1)Nc1ncc([N+](=O)[O-])s1	OX1R antag-1 49.2
O=[N+]([O-])c1ccc(-c2nnc(CNC3CCCC3)o2)cc1	OX1R antag-1 63.4
CC1(c2nnnn2-c2ccc3c(c2)OCCO3)CCC(=O)N1C1CC1 (stereo not drawn)	none (no result: CHO parental Ca, OX1R antag-1, GPR7 antag, OX1R antag-2)
CCOC(=O)C1=C(C)c2ccccc2N(C(=O)OC)C1(C)C(=O)OCC (stereo not drawn)	OX1R antag-1 33 (no result: GPR7 antag)
CC(C)(CSc1ncccn1)NS(=O)(=O)c1ccccc1	none
COC(=O)c1cc2c(c3c4cc(C)ccc4n(S(=O)(=O)c4cccc(C)c4)c13)C(=O)N(C)C2	none (no result: CHO parental Ca, OX1R antag-1, GPR7 antag, OX1R antag-2)
CN(CC(=O)NCc1ccccc1)CC(=O)Nc1ccc(Cl)c(C(F)(F)F)c1	none (no result: GPR7 antag)
CC(=O)Nc1ccc(S(=O)(=O)N(C)CC(=O)N/N=C/c2ccncc2)cc1	none
Cc1ccc(C(=O)N/C(=C\c2ccc(-c3cccc([N+](=O)[O-])c3)o2)C(=O)NC(C)(C)C)cc1	OX1R antag-1 74
COCCn1c(C)cc(C(=O)CN2C(=O)NC3(CCCCCCC3)C2=O)c1C	OX1R antag-1 63.1
Cc1c(C(=O)N2CCC(Cc3ccccc3)CC2)sc2ncnc(N3CCC(C)CC3)c12	none
COCCOC(=O)c1[nH]c2c(c1C)C(=O)CC(c1ccccc1)C2 (stereo not drawn)	CHO parental Ca 42 (no result: GalR3 antag)
CCn1c(C)csc1=NC(=O)c1ccccc1	OX1R antag-1 76
CN(C)S(=O)(=O)Oc1cc(Cl)ccc1C(=O)Nc1ccc(F)cc1F	none
COc1ccc(C(=S)N2CCN(c3cccc(Cl)c3)CC2)c(OC)c1	GPR7 antag 28.1
CCNc1c2c3c(cccc3n(C)c1=O)C(=O)c1ccccc1-2	CHO parental Ca 69, OX1R antag-2 89 (no result: GalR3 antag)
CCOC(=O)C1=CCN(S(=O)(=O)c2ccc(F)cc2)C1c1cccc(F)c1 (stereo not drawn)	none (no result: CHO parental Ca, OX1R antag-1, GPR7 antag, OX1R antag-2)
CC(=O)c1cccc(NS(=O)(=O)c2ccc(-c3cnc(C4CC4)o3)cc2)c1	CHO parental Ca 50.1
COc1cc(NS(=O)(=O)c2c(C)oc3c(F)c(F)c(F)c(F)c23)cc(OC)c1OC	none
CCOC(=O)C1=C(C)N(C[C@@H]2CC[C@@H](Cc3ccc(-c4ccccc4)cc3)O2)C(=O)NC1c1cccc([N+](=O)[O-])c1 (stereo partly drawn)	none (no result: GPR7 antag)
CCNC(=O)C(=O)Nc1ccc([N+](=O)[O-])cc1	none
Cc1ccc(NC(=O)c2cc(-c3ccco3)on2)cc1C	none
CCOC(=O)c1c(C)[nH]c(C(=O)OC(C)C(=O)NC2(C#N)CCCCC2)c1C (stereo not drawn)	none (no result: CHO parental Ca, OX1R antag-1, GPR7 antag, OX1R antag-2)
COc1ccc(-c2ccnc3cc(C(=O)O)nn23)cc1	OX1R antag-1 56.8
O=C(NCc1ccc(F)cc1)c1cc2c(s1)CS(=O)(=O)C2	none
COc1ccccc1Nc1ncccc1C(=O)NCc1ccccc1	OX1R antag-1 75
COc1cc(/C=C2\C(=N)N3N=C(S(C)(=O)=O)SC3=NC2=O)cc(OC)c1OCCOc1ccccc1C	none
COc1ccccc1CCNC(=O)Cn1ccc2cc(S(=O)(=O)N3CCCC3)ccc21	OX1R antag-1 55
CCCCCCn1cc(CN2CC(N(C)CC)CS2(=O)=O)nn1 (stereo not drawn)	none (no result: CHO parental Ca, OX1R antag-1, GPR7 antag, OX1R antag-2)
O=[N+]([O-])c1ccc(NN=C2CC3CCC2C3)c([N+](=O)[O-])c1 (stereo not drawn)	none (no result: CHO parental Ca, OX1R antag-1, GPR7 antag, OX1R antag-2)
CCN(CC)c1ccc(/C=C/C(=O)C2C(=O)C=C(C)OC2=O)cc1 (stereo not drawn)	CHO parental Ca 75, OX1R antag-2 98
NNC(=O)c1nnsc1-c1csnn1	none (no result: CHO parental Ca, OX1R antag-1, GPR7 antag, OX1R antag-2)
Cc1ccc(S(=O)(=O)N2CCCCC2)cc1C(=O)NCCc1ccccc1	none
OC(c1ccccc1)(c1ccccc1)C1CCN(CCCOc2ccc(-c3ccncc3)cc2)CC1	none (no result: CHO parental Ca, OX1R antag-1, GPR7 antag, OX1R antag-2)
COc1c(Cl)cc(C(=O)Nc2cccnc2)cc1Cl	none (no result: CHO parental Ca, OX1R antag-1, GPR7 antag, OX1R antag-2)
CNC(=O)COC(=O)c1ccccc1NC(=O)c1ccco1	none
COc1ccc(NC(=O)N(C)C[C@H]2Oc3ncc(Br)cc3C(=O)N([C@H](C)CO)C[C@@H]2C)cc1	none (no result: CHO parental Ca, OX1R antag-1, GPR7 antag, OX1R antag-2)
COC(=O)c1ccc2nc(-c3ccco3)c(Cc3ccc(OC)cc3C)n2c1	none (no result: CHO parental Ca, OX1R antag-1, GPR7 antag, OX1R antag-2)
COC(=O)CCN(C(=O)c1cc([N+](=O)[O-])cc([N+](=O)[O-])c1)c1ccccn1	OX1R antag-1 66
CCc1nc2c(OCc3cc(Cl)cc(Cl)c3)cccn2c1N(C)C(=O)Nc1ccccc1OC	none (no result: CHO parental Ca, OX1R antag-1, GPR7 antag, OX1R antag-2)
CCCCCCCCN1C(=O)[C@@H](CC(=O)NCc2cccc(C(F)(F)F)c2)C[C@@]2(C(=O)OC)C1=C[C@H](C(C)(C)C)O[C@@H]2C	none (no result: CHO parental Ca, OX1R antag-1, GPR7 antag, OX1R antag-2)
Cc1cc(N2CCN(C(=O)OC(C)(C)C)C[C@H]2C)ccc1N1C[C@@H](C)O[C@@H](C)C1	none (no result: CHO parental Ca, OX1R antag-1, GPR7 antag, OX1R antag-2)
Cc1ccc(Cc2c(-c3cccc(Cl)c3)nc3ccc(Cl)cn23)cc1	none (no result: CHO parental Ca, OX1R antag-1, GPR7 antag, OX1R antag-2)
CCOC(=O)C1=CCN(S(=O)(=O)c2ccccc2Cl)C1c1cccc(Cl)c1 (stereo not drawn)	none (no result: CHO parental Ca, OX1R antag-1, GPR7 antag, OX1R antag-2)
CC1CCN(S(=O)(=O)c2cccc(C(=O)N(Cc3ccccc3)c3ccccn3)c2)CC1	GPR7 antag 19.3
COc1ccc(-n2sc3ccc(F)cc3c2=O)cc1	CHO parental Ca 65 (no result: GPR7 antag)
COC(=O)c1sc(S(=O)(=O)NC(Cc2ccccc2)C(=O)O)c(C(=O)OC)c1C (stereo not drawn)	OX1R antag-1 32 (no result: GPR7 antag)
CCCc1c(C(=O)N/N=C(\C)c2ccc(CC(C)C)cc2)nnn1-c1nonc1N	none (no result: CHO parental Ca, OX1R antag-1, GPR7 antag, OX1R antag-2)
Cc1ccccc1NC(=O)C1CCCN1S(=O)(=O)c1cccc2cccnc12 (stereo not drawn)	OX1R antag-1 43 (no result: GalR3 antag)
Cc1ccc(S(=O)(=O)NCCNc2ccc(Br)c(C)c2)cc1	CHO parental Ca 37 (no result: GPR7 antag)
COc1ccc(N(C(=O)c2ccco2)C(C(=O)NC2CCCC2)c2ccc(OC)c(OC)c2)cc1 (stereo not drawn)	none

Bioassay records deposited in PubChem by The Scripps Research Institute Molecular Screening Center.
